# This is a sample that favours compounds with a hit; in the whole collection about 3.7% have one here.
# Kir21 inh: inhibitors of mouse Kir2.1 inward-rectifier potassium channel; Inward rectifier potassium channel 2 (Mus musculus), P35561; HEK293-Kir2.1, FluxOR thallium flux fluorescence; stronger effect = lower value; B-score at 10 µM; hit rate 0.85% among 310,000; AID 1672, 2009;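 active means fluorescence ratio B-score at or below minus 3 SD of library scores, with starting-brightness B-score within 2 SD, cut at about -4.2 in these data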;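 further: channel flux triggered by added potassium and thallium sulfate stimulus; B-score of peak minus minimum fluorescence over baseline after thallium stimulus; more negative B-score means stronger Kir2.1 block with less thallium influx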
# KCNK3 inh: human KCNK3 channel inhibitors, primary screen, CHO cells, FluxOR thallium flux, B-score. FluxOR fluorescence; stronger effect = lower value. Potassium channel subfamily K member 3 (Homo sapiens), O14649. hit rate 0.84% among 340,000. B-score at 10 µM. AID 602410, 2012;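 active means B-score under library mean minus 4 SD, starting fluorescence ratio at most library mean plus 5 SD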;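 further: more negative B-score means stronger inhibition of thallium flux through KCNK3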
# Target sequence (O14649 whole entry, looked up): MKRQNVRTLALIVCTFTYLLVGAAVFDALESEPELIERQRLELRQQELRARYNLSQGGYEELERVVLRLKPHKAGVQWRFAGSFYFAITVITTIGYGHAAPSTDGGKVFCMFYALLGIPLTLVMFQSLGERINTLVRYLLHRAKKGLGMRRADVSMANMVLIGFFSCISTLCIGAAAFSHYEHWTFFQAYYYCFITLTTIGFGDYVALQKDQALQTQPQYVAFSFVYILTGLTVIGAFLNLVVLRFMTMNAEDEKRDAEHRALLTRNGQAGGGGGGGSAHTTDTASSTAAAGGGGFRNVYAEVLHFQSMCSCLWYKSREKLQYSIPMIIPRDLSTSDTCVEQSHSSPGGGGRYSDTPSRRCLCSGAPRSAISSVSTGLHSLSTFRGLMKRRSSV
# hERG protect: hERG rescue from dofetilide block, primary screen, cell-based, CHO-hERG, FluxOR thallium flux, dofetilide IC70; Voltage-gated inwardly rectifying potassium channel KCNH2 (Homo sapiens), Q12809; dofetilide IC70 present; activation (rescue from dofetilide block), less the hit threshold, % at 10 µM; hit rate 0.51% among 310,000;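 active means activation above the mean of controls blocked by dofetilide plus 5 SD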;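 further: thallium influx through hERG after potassium depolarization seen as dye fluorescence rise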
# KCNK9 block: KCNK9 potassium channel inhibitors, primary screen, HEK293 cells, thallium flux | B-score at 10 µM | Potassium channel subfamily K member 9 (Homo sapiens), Q9NPC2 | AID 488922, 2010 | FluxOR thallium flux fluorescence; stronger effect = lower value | hit rate 1.2% among 310,000;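 active means ratio B-score over 3 SD below the library mean, with starting fluorescence within 5 SD of its mean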;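 further: negative B-score means less thallium flux so channel inhibition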
# KCNQ1 pot: potentiators or activators of KCNQ1 channel, primary screen, cell-based, thallium flux, high-throughput | Potassium voltage-gated channel subfamily KQT member 1 (Homo sapiens), P51787 | B-score at 10 µM | hit rate 0.35% among 310,000 | CHO-K1 KCNQ1, thallium flux FluxOR fluorescence; stronger effect = higher value;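 active means fluorescence ratio B-score, a plate-corrected score, at least three library SD, with initial intensity B-score within 5 SD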
#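 System: CHO-K1 cells stably expressing KCNQ1 / Medium: assay buffer for compound exposure, DMSO matched across wells / Reagent: thallium- and potassium-containing depolarizing buffer / Compound: one concentration, matched DMSO / Incubation: 20 min compound pretreatment at room temperature / Measured by: kinetic FluxOR fluorescence, 10 s baseline plus 110 s post-stimulus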
# KCNQ1 inh: inhibitors of human KCNQ1 channel, primary screen, cell-based, thallium flux, high-throughput; B-score at 10 µM; hit rate 1.3% among 310,000; Potassium voltage-gated channel subfamily KQT member 1 (Homo sapiens), P51787; CHO-K1 KCNQ1, FluxOR thallium flux fluorescence; stronger effect = higher value;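 active means compounds whose thallium flux B-score, printed positive for inhibition, exceeds three library SD while starting fluorescence stays within three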;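 further: channel opened by potassium depolarization with thallium stimulus after 20 min compound exposure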
# Active calls of the source: *; i = inactive; / = no result shown.
SMILES,Kir21 inh,KCNK3 inh,hERG protect,KCNK9 block,KCNQ1 pot,KCNQ1 inh
Cc1cccc(C(=O)NCC(=O)N2CCC2)c1,/,i,/,/,/,/
CN(Cc1nc(-c2cccnc2)no1)S(=O)(=O)c1ccc2ccccc2c1,-4.85*,i,-11.3,i,i,i
CCc1ccc(C2C(C#N)=C(N)C(C#N)(C#N)C3=CCC(C(C)(C)C)CC32)cc1 (stereo unspecified),-6.64*,i,-19.8,i,i,i
Cc1ccc(C)c(NC(=O)CN(C)C(=O)c2oc3c(Cl)cccc3c2C)c1,0.92,i,-10.7,i,i,i
CCOc1cccc(C(=O)Nc2ccccc2C(=O)N2CCOCC2)c1,-2.06,i,-7.4,i,i,i
CN(C)c1ccc(C=c2c3ccccc3n3c2cc(-c2ccc(Cl)cc2)[n+]3C)cc1,/,-11.7*,/,/,/,/
OC1CCC(NC(=S)Nc2ccc(SC(F)F)cc2)CC1 (stereo unspecified),-0.51,i,-6.0,i,i,i
O=C(/C=C/c1cccc([N+](=O)[O-])c1)NCCSCc1ccc(Cl)cc1Cl,-0.58,i,-13.3,-14.3*,i,i
CCC1(c2ccccc2)NC(=S)N(c2ccc(C)c(C)c2)N1 (stereo unspecified),-0.13,i,47.1*,i,91*,i
CCOC(=O)c1c(CSc2ccccc2)n(C)c2cc(Br)c(OC)c(O)c12,-0.64,i,0.0,i,i,6*
CCCC1=NN(C(=O)Cc2ccc(OC)c(OC)c2)C(O)(C(F)(F)F)C1 (stereo unspecified),-2.99,i,-14.7,i,i,i
COc1ccc(C2=NS(=O)(=O)N(C)C(C(=O)Nc3ccc4c(c3)OCO4)=C2)cc1,/,i,/,/,/,/
COCCN1Cc2cccc(C(=O)Nc3ccc(-c4nc5ccccc5[nH]4)cc3)c2C1=O,0.04,i,-6.1,i,i,i
Cc1cc([N+](=O)[O-])ccc1NCc1cccc2ccccc12,-0.02,i,-12.3,i,i,i
CC(=O)c1ccc2c(c1)c(C#N)c1ccccc1[n+]2[O-],-4.21,i,-22.6,i,i,11*
CC(C)(C)c1cnnn1-c1ccc(C(=O)CCl)cc1,-6.48*,i,-0.3,i,i,i
COc1ccc(-n2ncc3c2CC(C)(C)CC3NC(=O)C2=CC(=O)CC(C)(C)O2)cc1 (stereo unspecified),-0.14,i,-9.8,i,i,i
N=c1c2c(-c3ccccc3)c(-c3ccccc3)n(Cc3ccccc3)c2ncn1CCO,-8.56*,i,-31.8,i,i,i
CCCOc1ccc(C(=O)NNC(=S)NC(C)=O)cc1,-0.13,i,-18.9,i,i,i
Clc1ccc(CONc2ncnc3nonc23)c(Cl)c1,-1.59,i,-25.3,i,i,7*
CCOc1ccc(N=Nc2cc(C(C)C)ccc2O)cc1,1.62,i,9.1*,i,i,i
CCC(=O)c1cn(CC(=O)Nc2ccc(C)cc2C)c2ccccc12,1.03,i,4.2,i,i,i
COc1cc(SC#N)ccc1N=Cc1c(C)[nH]n(-c2ccc(Cl)cc2)c1=O,-0.52,i,-7.0,i,i,i
OCCCNc1cc(-c2ccccc2)nc2cc(-c3ccc(F)cc3)nn12,-0.76,i,-10.9,i,i,i
C#CCNCCS(=O)(=O)N(Cc1ccc(Br)cc1)[C@@H](C)C(=O)O,/,i,/,/,/,/
SMILES,Kir21 inh,KCNK3 inh,hERG protect,KCNK9 block,KCNQ1 pot,KCNQ1 inh
COc1cc(/C=N/O)cc(Br)c1OC,4.96,i,-6.9,i,i,i
CCC1=C(OC(=O)N(CC)CC)N2C(=O)OC(=NCCc3c[nH]c4ccccc34)[C@]2(Cc2ccccc2)[C@H]2C1=CC[C@H]1C(=O)N(CC)C(=O)[C@H]12,0.46,i,-10.6,-6.83*,i,i
COc1ccc(OC)c(N(CC(=O)N2CCCC2)S(C)(=O)=O)c1,1.48,i,-8.9,i,i,i
CC1CCCCC1NCC#CCOc1ccc(Cl)cc1 (stereo unspecified),-5.02*,i,-10.1,i,i,i
O=C(Nc1ccc(OCC(F)(F)C(F)F)c(C(F)(F)F)c1)c1ccccc1O,0.99,i,-8.4,-6.6*,i,i
C=CCNCCCOc1ccc(C(C)(C)c2ccccc2)cc1,-8.56*,i,-10.9,i,i,i
COc1ccc(S(=O)(=O)N2CCOCC2)cc1C(=O)N(C)CCOc1ccc(Cl)cc1,/,i,/,/,/,/
CCN(CC(=O)Nc1c(F)cccc1F)C(=O)CCNC(=O)c1ccc([N+](=O)[O-])cc1,1.72,i,-9.7,i,i,i
COc1cc(S(=O)(=O)Nc2ccccc2)ccc1N=Cc1c(C)[nH]n(-c2ccc(C)cc2)c1=O,-1.2,/,-2.6,-9.62*,i,i
CCOC(=O)N1CCC(NC(=O)CSCc2nc(-c3ccccc3Cl)oc2C)CC1,0.1,i,-2.7,i,i,i
CCNC(=S)Nc1ccc(Cc2nc3ccccc3[nH]2)cc1,1.47,i,-2.4,i,i,i
Cc1ccc2nc(C)c(CN3CCN(c4ccc([N+](=O)[O-])cc4Cl)CC3)n2c1,1.07,i,-17.0,i,i,9*
O=C(Nc1cc(Cl)ccc1-n1cncn1)c1ccc([N+](=O)[O-])s1,0.01,i,-6.0,i,i,i
Cc1ccc(S(=O)(=O)n2c(CN3CCCC(C)C3)nc3ccccc32)cc1 (stereo unspecified),0.41,i,-1.2,-7.46*,i,i
COc1ccccc1C(=O)NCCC(=O)N1CC=C(c2ccccc2)CC1,-4.46*,i,-7.6,i,i,i
CN(C)c1ccc(C=c2c3ccccc3n3c2cc(-c2ccccc2)[n+]3C)cc1,/,-15.4*,/,/,/,/
C=C(C)Cn1c(C)cc(C)c(S(=O)(=O)c2ccc(C)cc2)c1=O,-2.77,i,-6.5,-7.2*,i,i
S=C1NC[C@H](c2ccccc2)N1CCCCC1CCCCC1,0.18,i,-7.5,i,i,i
CCOC(=O)C(=O)Nc1nc(-c2ccccc2)c(-c2ccccc2)o1,-0.25,i,-5.4,i,i,i
OCCNc1ncnc2c1c(-c1ccccc1)c(-c1ccccc1)n2Cc1ccco1,0.61,i,-20.4,i,i,i
CCN(Cc1ccccc1)C(=S)NC(=O)c1ccccc1Br,-0.37,i,21.7*,i,43*,i
Cc1ccc(C(=O)NCC(=O)OCC(=O)Nc2cc(S(=O)(=O)N3CCOCC3)ccc2Cl)s1,/,i,/,/,/,/
O=C(COC(=O)C1COc2ccccc2O1)Nc1ccccc1OC(F)F (stereo unspecified),/,i,/,/,/,/
CCCNC(=O)c1ccc(N2CCC3(CC2)CC(c2ccccc2)=NO3)c([N+](=O)[O-])c1,0.19,i,-7.0,i,i,i
